Consider 25 molecules from ChEMBL document CHEMBL1129492, “Structure-activity relationships among 2-substituted 5,6-dichloro-, 4,6-dichloro-, and 4,5-dichloro-1-[(2-hydroxyethoxy) methyl]- and -1-[(1,3-dihydroxy-2-propoxy) methyl]benzimidazoles” (J Med Chem, 1996).

Test [1] relates to Human betaherpesvirus 5. The experiment in a line: Antiviral activity against human cytomegalovirus (HCM virus) in plaque assay. The class given is functional, organism-based. A digest of the protocol:
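HCMV Towne strain (plaque-purified P_O) at ca. 100 PFU/cm² on HFF cell sheets. After adsorption, compound in growth medium was added to duplicate wells at four to eight concentrations. Incubated 7 days at 37 °C, then crystal violet staining and microscopic plaque counts. Percent plaque reduction versus no drug; IC50 from regression lines.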

Test [2] deals with HFF. As to the kind of experiment: Visual cytotoxicity of compound on HFF cells at time of HCMV plaque enumeration. The class given is functional, cell-based. The note with it: Homo sapiens. A digest of the protocol: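 Stationary, uninfected HFF cells in the HCMV plaque assay were scored microscopically for cytotoxicity when plaques were enumerated, after 7 days at 37 °C.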

Test [3] deals with Human alphaherpesvirus 1. As to the kind of experiment: Antiviral activity against herpes simplex virus type 1 (HSV-1) in an ELISA assay. The class given is functional, organism-based. A digest of the protocol:
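BSC-1 cells (10 000/well, MEM(E) + 10% calf serum) incubated overnight at 37 °C, then given drug in quadruplicate with HSV-1 at 100 PFU/well. After 3 days at 37 °C, plates were blocked and probed with HRP-conjugated rabbit anti-HSV-1 antibody and developed with tetramethylbenzidine. Absorbance was read at 450 and 570 nm. Percent reduction was taken versus virus without drug.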

Test [4] concerns KB. The experiment in a line: Inhibitory activity of compound against KB cell growth [>-indicates IC50/IC90 was not reached at the noted (highest) concentration tested]. The note with it: Homo sapiens. The class given is functional, cell-based. An outline of the steps:
(§1)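 KB cells plated at 3000-5000 cells/well and held overnight at 37 °C. Compound added in quadruplicate at six to eight concentrations, then 48 h at 37 °C in CO₂ (about two population doublings). Cells fixed with 95% ethanol, stained with 0.1% crystal violet, dye eluted with acidified ethanol and read at 570 nm. IC50 from regression.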

Test [5] deals with KB. The experiment in a line: Inhibitory activity of compound against KB cell growth. The following applies: Homo sapiens. The class given is functional, cell-based. A digest of the protocol:
as §1

Test [6] deals with Human betaherpesvirus 5. The experiment in a line: Antiviral activity of compound against HCM virus in yield reduction experiments. The class given is functional. An outline of the steps:
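HFF cells infected with HCMV (Towne) at moi 0.5-1 PFU/cell, then given compound serially diluted 1:3 (100 to 0.14 µM) in duplicate. After 7 days at 37 °C, one freeze-thaw cycle. Progeny virus was titered by 1:3 serial dilution on fresh HFF monolayers with plaque counting. IC90 reported.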

The test system of test [7] is Human betaherpesvirus 5. The experiment in a line: Antiviral activity of compound against HCMvirus in yield reduction experiments. The class given is functional. A digest of the protocol: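 HCMV Towne strain (plaque-purified isolate P_O) grown on HFF cells in 96-well dishes, infected at moi 0.5-1 PFU/cell. After adsorption, compound added in 1:3 serial dilutions from 100 to 0.14 µM, in duplicate. 7 days at 37 °C, then one freeze-thaw. Progeny titred by plaque count on fresh HFF monolayers.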

As for `OCC(CO)OCn1c(Cl)nc2cc(Cl)c(Cl)cc21`, the IC50 in test [1], in test [2], in test [3] and in test [4] was above 100 µM in each case.
In the case of `CNc1nc2c(Cl)c(Cl)ccc2n1COCCO`, the IC50 in test [1], in test [2], in test [3] and in test [5] was above 100 µM throughout.
For the molecule `OCC(CO)OCn1c(Br)nc2c(Cl)cc(Cl)cc21`, the results for the IC50 in test [1], in test [2] and in test [4] were 136 µM, 161 µM and above 100 µM, respectively. Besides, the 90% effect level in test [6] (IC90) was put at 50 µM.
Take `Nc1nc2cc(Cl)c(Cl)cc2n1COC(CO)CO`: the IC50 in test [1], in test [2], in test [3] and in test [4] was above 100 µM each time.
`OCC(CO)OCn1c(Br)nc2cc(Cl)c(Cl)cc21`: the IC50 in test [1] is above 100 µM; in test [2] it was above 100 µM; in test [3], 100 µM; in test [4] it was above 100 µM. Further, the IC90 in test [6] was 25 µM.
As to `CN(C)c1nc2c(Cl)c(Cl)ccc2n1COC(CO)CO`, the IC50 in test [1], in test [2], in test [3] and in test [4] was above 100 µM in each case.
For the molecule `CN(C)c1nc2c(Cl)cc(Cl)cc2n1COC(CO)CO`, the IC50 in test [1], in test [2], in test [3] and in test [4] was above 100 µM in each case.
Take `OCC(CO)OCn1cnc2cc(Cl)c(Cl)cc21`: the IC50 in test [1], in test [2], in test [3] and in test [4] was above 100 µM each time.
On to `OCC(CO)OCn1c(Cl)nc2c(Cl)c(Cl)ccc21`, for which the IC50 was above 100 µM in test [1], above 100 µM in test [2], 100 µM in test [3] and above 100 µM in test [4].
As to `OCC(CO)OCn1c(S)nc2c(Cl)cc(Cl)cc21`, the IC50 in test [1], in test [2], in test [3] and in test [4] was above 100 µM in each case.
In the case of `OCC(CO)OCn1c(SCc2ccccc2)nc2c(Cl)c(Cl)ccc21`, the IC50 in test [1] worked out at 35 µM; in test [2], 32 µM; in test [3] it was 55 µM; in test [4] it was 60 µM.
The like results for `OCC(CO)OCn1cnc2c(Cl)c(Cl)ccc21` were, in that order, above 100 µM, above 100 µM, above 100 µM and above 100 µM.
For `Nc1nc2c(Cl)c(Cl)ccc2n1COC(CO)CO`, the IC50 in test [1], in test [2], in test [3] and in test [4] was above 100 µM in each case.
Turning to `OCCOCn1c(Cl)nc2c(Cl)c(Cl)ccc21`, the IC50 in test [1], in test [2], in test [3] and in test [5] was above 100 µM in each case.
In test [7], `OC[C@H]1O[C@H](n2c(Br)nc3cc(Cl)c(Cl)cc32)[C@@H](O)[C@H]1O` returned an IC90 of 0.2 µM. The molecule further returned an IC50 in test [4] above 100 µM.
With `OCC(CO)OCn1c(S)nc2c(Cl)c(Cl)ccc21`, the IC50 in test [1], in test [2], in test [3] and in test [4] was above 100 µM throughout.
With `CN(C)c1nc2cc(Cl)c(Cl)cc2n1COC(CO)CO`, the IC50 in test [1], in test [2], in test [3] and in test [4] was above 100 µM in each case.
With `OCCOCn1c(SCc2ccccc2)nc2c(Cl)c(Cl)ccc21`, the IC50 in test [1] was 30 µM; in test [2], 32 µM; in test [3], above 100 µM; in test [5] it was 35 µM.
`CNc1nc2c(Cl)c(Cl)ccc2n1COC(CO)CO`: the IC50 in test [1], in test [2], in test [3] and in test [4] was above 100 µM throughout.
On to `OCC(CO)OCn1c(S)nc2cc(Cl)c(Cl)cc21`, for which the IC50 in test [1] was above 100 µM; in test [2] it was above 100 µM; in test [3], 55 µM; in test [4], above 100 µM.
For the molecule `OCC(CO)OCn1c(Br)nc2c(Cl)c(Cl)ccc21`, the IC50 in test [1], in test [2], in test [3] and in test [4] was above 100 µM in each case.
For `CNc1nc2cc(Cl)c(Cl)cc2n1COC(CO)CO`, the IC50 in test [1], in test [2], in test [3] and in test [4] was above 100 µM in each case.
On to `OCC(CO)OCn1c(SCc2ccccc2)nc2cc(Cl)c(Cl)cc21`, for which the IC50 in test [1], in test [2], in test [3] and in test [4] was above 100 µM throughout.
In test [7], `OC[C@H]1O[C@@H](n2c(Cl)nc3cc(Cl)c(Cl)cc32)[C@H](O)[C@@H]1O` gave an IC90 of 1.4 µM.
For `Nc1nc2c(ncn2COC(CO)CO)c(=O)[nH]1` [GANCICLOVIR], the IC50 in test [2] and in test [4] was above 100 µM in each case. It took 1.6 µM to reach the 90% level in test [6] (IC90).
